Source: ChEMBL document CHEMBL4251707, “Stereochemical Structure Activity Relationship Studies (S-SAR) of Tetrahydrolipstatin” (ACS Med Chem Lett, 2018)

Key:
Assay type in all cases: cell-based
NCI-H460 = assay: Cytotoxicity against human H460 cells assessed as reduction in cell viability after 72 hrs by MTT assay; conditions: NCI-H460, 72 h
Summary of the method: (§1)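 Cells plated at 5 × 10^3 cell/well and grown 12 to 16 h, then exposed to compound for 72 h over 0.1 nM to 100 μM, with untreated wells as controls. Viability was read by MTT as absorbance at 570 nm.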

MDA-MB-231 [1] = assay: Cytotoxicity against human MDA-MB-231 cells assessed as reduction in cell viability after 72 hrs by MTT assay; conditions: MDA-MB-231, 72 h; summary of the method: as §1
MCF7 = assay: Cytotoxicity against human MCF7 cells assessed as reduction in cell viability after 72 hrs by MTT assay; conditions: MCF7, 72 h; summary of the method: as §1
MDA-MB-231 [2] = assay: Cytotoxicity against human MDA-MB-231 cells assessed as reduction in cell viability

| SMILES | IC50 (NCI-H460) | IC50 (MDA-MB-231 [1]) | IC50 (MCF7) | IC50 (MDA-MB-231 [2]) |
| --- | --- | --- | --- | --- |
| CCCCCCCCCCC[C@@H](C[C@H]1OC(=O)[C@@H]1CCCCCC)OC(=O)[C@@H](CC(C)C)NC=O | > 100 µM | > 100 µM | > 100 µM | – |
| CCCCCCCCCCC[C@H](C[C@H]1OC(=O)[C@@H]1CCCCCC)OC(=O)[C@H](CC(C)C)NC=O | > 100 µM | > 100 µM | > 100 µM | – |
| CCCCCCCCCCC[C@H](C[C@@H]1OC(=O)[C@H]1CCCCCC)OC(=O)[C@H](CC(C)C)NC=O | > 100 µM | > 100 µM | > 100 µM | – |
| CCCCCCCCCCC[C@@H](C[C@H]1OC(=O)[C@@H]1CCCCCC)OC(=O)[C@H](CC(C)C)NC=O | > 100 µM | > 100 µM | > 100 µM | – |
| CCCCCCCCCCC[C@H](C[C@H]1OC(=O)[C@@H]1CCCCCC)OC(=O)[C@@H](CC(C)C)NC=O | > 100 µM | > 100 µM | > 100 µM | – |
| CCCCCCCCCCC[C@@H](C[C@@H]1OC(=O)[C@H]1CCCCCC)OC(=O)[C@@H](CC(C)C)NC=O | > 100 µM | > 100 µM | > 100 µM | – |
| CCCCCCCCCCC[C@H](C[C@@H]1OC(=O)[C@H]1CCCCCC)OC(=O)[C@@H](CC(C)C)NC=O | > 100 µM | > 100 µM | > 100 µM | – |
| CC[C@@]1(O)C(=O)OCc2c1cc1n(c2=O)Cc2cc3ccccc3nc2-1 [CAMPTOTHECIN] | 0.11 µM | 0.54 µM | 0.16 µM | – |
| CCCCCCCCCCC[C@@H](C[C@@H]1OC(=O)[C@H]1CCCCCC)OC(=O)[C@H](CC(C)C)NC=O [ORLISTAT] | > 100 µM | > 100 µM | > 100 µM | 13 µM |
